Assay results reported in ChEMBL document CHEMBL1671690, “Madurella mycetomatis is not susceptible to the echinocandin class of antifungal agents” (2010).
Calls of active or inactive are those of the source. Numbered stars: 1 amine (or outer) side, 2 acyl side, 3 side chain; on linkers, the order of the positions; unused ones are H or OH. Bridge positions count the residues as written; N and C are the ends. Square brackets hold non-standard residues; d marks the D form. Peptide text beside a SMILES is read from it. * marks the point of attachment. hTyr(3S-OH,4S-OH,3'-OSO3H) = N[C@H](C(=O)O)[C@H](O)[C@@H](O)c1ccc(O)c(OS(=O)(=O)O)c1; pTerphenylCO(4''-OnC5H11) = CCCCCOc1ccc(-c2ccc(-c3ccc(C(=O)*)cc3)cc2)cc1; Orn(4R-OH,5R-OH) = O=C([C@H](C[C@@H](O)[C@@H](O)N[*:3])N[*:1])[*:2]; hTyr(3S-OH,4S-OH) = N[C@H](C(=O)O)[C@H](O)[C@@H](O)c1ccc(O)cc1; Pro(3S-OH,4S-Me) = C[C@H]1CN[C@H](C(=O)O)[C@H]1O; X1 = CCCCCOc1ccc(-c2cc(-c3ccc(C(=O)*)cc3)no2)cc1; Gln(3R-OH) = NC(=O)C[C@@H](O)[C@H](N)C(=O)O; Hyp = O=C(O)[C@@H]1C[C@@H](O)CN1

Assays:
[1] = system: Madurella mycetomatis; assay: Inhibition of beta-1,3-D-glucan synthesis in Madurella mycetomatis isolate 55 after 7 days by […] assay; assay type: functional
Method in brief: (§1)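 A hyphal suspension in RPMI was exposed to drug in tubes for 7 days at 37°C. Mycelium was freeze-dried, taken up in 1 M NaOH, probe-sonicated for 15 s and held at 52°C for 30 min. Glucan was measured by aniline blue fluorescence with curdlan as standard, then scaled to viable cells from XTT relative to growth control. Results are means with standard deviation.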

[2] = Antifungal activity against Madurella mycetomatis isolate 55 by XTT assay; assay type: functional
Method in brief: (§2)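 Ketoconazole, caspofungin and anidulafungin diluted in DMSO, micafungin in normal saline. Viability read by XTT reduction. MIC is the first concentration giving >80% spectrophotometric reduction. Done independently in triplicate.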

[3] = Antifungal activity against Madurella mycetomatis isolate 54 by XTT assay; assay type: functional; method in brief: as §2
[4] = Antifungal activity against Madurella mycetomatis isolate 43 by XTT assay; assay type: functional; method in brief: as §2
[5] = Antifungal activity against Madurella mycetomatis isolate 31 by XTT assay; assay type: functional; method in brief: as §2
[6] = Antifungal activity against Madurella mycetomatis isolate 36 by XTT assay; assay type: functional; method in brief: as §2
[7] = Antifungal activity against Madurella mycetomatis isolate 73 by XTT assay; assay type: functional; method in brief: as §2
[8] = Antifungal activity against Madurella mycetomatis isolate 50 by XTT assay; assay type: functional; method in brief: as §2
[9] = Antifungal activity against Madurella mycetomatis isolate 83 by XTT assay; assay type: functional; method in brief: as §2
[10] = Antifungal activity against Madurella mycetomatis isolate 41 by XTT assay; assay type: functional; method in brief: as §2
[11] = Antifungal activity against Madurella mycetomatis isolate 64 by XTT assay; assay type: functional; method in brief: as §2
[12] = Antifungal activity against Madurella mycetomatis isolate 35 by XTT assay; assay type: functional; method in brief: as §2
[13] = Antifungal activity against Madurella mycetomatis isolate 68 by XTT assay; assay type: functional; method in brief: as §2
[14] = Antifungal activity against Madurella mycetomatis isolate 46 by XTT assay; assay type: functional; method in brief: as §2
[15] = Antifungal activity against Madurella mycetomatis isolate 52 by XTT assay; assay type: functional; method in brief: as §2
[16] = Antifungal activity against Madurella mycetomatis isolate 39 by XTT assay; assay type: functional; method in brief: as §2
[17] = Antifungal activity against Madurella mycetomatis isolate 49 by XTT assay; assay type: functional; method in brief: as §2
[18] = Antifungal activity against Madurella mycetomatis isolate 45 by XTT assay; assay type: functional; method in brief: as §2
[19] = system: Aspergillus fumigatus; assay: Inhibition of beta-1,3-D-glucan synthesis in Aspergillus fumigatus ATCC 204305 after 48 hrs by […] assay; assay type: functional, organism-based
Method in brief: as §1, with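 “conidial” for “hyphal”, “48 h.” for “7 days at 37°C.”, “corrected” for “scaled”, “by XTT.” for “from XTT relative to growth control.”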

[20] = system: Aspergillus fumigatus; assay: Antifungal activity against Aspergillus fumigatus ATCC 204305 by XTT assay; assay type: functional; settings: for minimal effective concentration: read-out: MEC
Method in brief: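 XTT viability assay in RPMI, run independently in triplicate, with a conidial inoculum. Twofold dilutions from 0.007 to 128 mg/liter for echinocandins and 0.016 to 16 mg/liter for KTZ. Drugs dissolved in DMSO, except micafungin in normal saline. MIC is the first concentration giving more than 80% spectrophotometric reduction. MEC is the first concentration with altered growth.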

CCCCCOc1ccc(-c2cc(-c3ccc(C(=O)N[C@H]4C[C@@H](O)[C@@H](O)NC(=O)[C@@H]5[C@@H](O)[C@@H](C)CN5C(=O)[C@H]([C@H](O)CC(N)=O)NC(=O)[C@H]([C@H](O)[C@@H](O)c5ccc(O)c(OS(=O)(=O)O)c5)NC(=O)[C@@H]5C[C@@H](O)CN5C(=O)[C@H]([C@@H](C)O)NC4=O)cc3)no2)cc1 [MICAFUNGIN] (X1-[Orn(4R-OH,5R-OH)]T[Hyp][hTyr(3S-OH,4S-OH,3'-OSO3H)][Gln(3R-OH)][Pro(3S-OH,4S-Me)]; lactam 1-C)
128 µg/mL: MIC [4] | MIC [9]
inactive: inhibition [1] | inhibition [19]
> 128 µg/mL: MIC [2] | MIC [3] | MIC [5] | MIC [6] | MIC [7] | MIC [8] | MIC [11] | MIC [12] | MIC [13] | MIC [14] | MIC [15] | MIC [16] | MIC [17] | MIC [18]
8 µg/mL: MIC [10]

CCCCCOc1ccc(-c2ccc(-c3ccc(C(=O)N[C@H]4C[C@@H](O)[C@@H](O)NC(=O)[C@@H]5[C@@H](O)[C@@H](C)CN5C(=O)[C@H]([C@@H](C)O)NC(=O)[C@H]([C@H](O)[C@@H](O)c5ccc(O)cc5)NC(=O)[C@@H]5C[C@@H](O)CN5C(=O)[C@H]([C@@H](C)O)NC4=O)cc3)cc2)cc1 [ANIDULAFUNGIN] ({pTerphenylCO(4''-OnC5H11)}-[Orn(4R-OH,5R-OH)]T[Hyp][hTyr(3S-OH,4S-OH)]T[Pro(3S-OH,4S-Me)]; lactam 1-C)
< 0.007 µg/mL: minimal effective concentration [20]
> 128 µg/mL: MIC [2] | MIC [3] | MIC [4] | MIC [5] | MIC [6] | MIC [7] | MIC [8] | MIC [9] | MIC [11] | MIC [12] | MIC [20] | MIC [13] | MIC [14] | MIC [15] | MIC [16] | MIC [17] | MIC [18]
0.5 µg/mL: MIC [10]
inactive: inhibition [1] | inhibition [19]

CC(=O)N1CCN(c2ccc(OCC3COC(Cn4ccnc4)(c4ccc(Cl)cc4Cl)O3)cc2)CC1 (configuration not stated)
1 µg/mL: MIC [12]
0.25 µg/mL: MIC [2] | MIC [15] | MIC [18]
0.125 µg/mL: MIC [9] | MIC [10] | MIC [13]
0.031 µg/mL: MIC [3] | MIC [16] | MIC [17]
0.063 µg/mL: MIC [4] | MIC [5] | MIC [6] | MIC [7] | MIC [8] | MIC [11]
0.016 µg/mL: MIC [14]

CC[C@H](C)C[C@H](C)CCCCCCCCC(=O)N[C@H]1C[C@@H](O)[C@@H](NCCN)NC(=O)[C@@H]2[C@@H](O)CCN2C(=O)[C@H]([C@H](O)CCN)NC(=O)[C@H]([C@H](O)[C@@H](O)c2ccc(O)cc2)NC(=O)[C@@H]2C[C@@H](O)CN2C(=O)[C@H]([C@@H](C)O)NC1=O [CASPOFUNGIN]
64 µg/mL: MIC [3] | MIC [5] | MIC [7] | MIC [11] | MIC [13] | MIC [14] | MIC [16] | MIC [18]
128 µg/mL: MIC [2] | MIC [4] | MIC [6] | MIC [8] | MIC [9] | MIC [12] | MIC [20] | MIC [15]
inactive: inhibition [1]
0.125 µg/mL: minimal effective concentration [20]
32 µg/mL: MIC [17]
16 µg/mL: MIC [10]
